This passage reports folding enthalpy and Tm results from the array DNA melting data of Ke et al. (doi:10.1101/2024.01.08.574731).

The nature of series [1]: folding enthalpy; higher = less favourable; fluorescence melt of hairpins on a sequencing array, two-state fit. The following applies: sodium 0.088 M. Put shortly:
(§1)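 To match UV melts, fitted temperatures were raised by 9.35 °C. These fits were bootstrapped two-state models that gave melting temperature and folding enthalpy, combined by inverse variance over four replicates. The input was normalised Cy3 fluorescence of library hairpins with annealed Cy3 and quencher oligos on a sequenced MiSeq flow cell, imaged in 50 mM Na-HEPES pH 8.0, 25 mM NaCl in 2.5 °C steps up to 60 °C.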

The nature of series [2]: melting temperature; fluorescence melt of hairpins on a sequencing array, two-state fit, raised by 9.35 °C to match UV melts. The following applies: sodium 0.088 M. The method in brief:
as §1

Regarding GAAAACGAAAGTTTTTTC ((((((....)))..))), the folding enthalpy in series [1] was -20.7 kcal/mol. Further, the Tm in series [2] worked out at 38.9 °C.
With GAAAACGGAAACGTTTCC (.(((((....))))).), the folding enthalpy in series [1] was -15.1 kcal/mol. Further, the Tm in series [2] is 34.1 °C.
The corresponding values for GAAAACGGAAACGTTTTC (((((((....))))))) are -39.4 kcal/mol and 57.9 °C.
Consider GAAAATGCGAAAGCATTC (((..(((....)))))), for which the folding enthalpy in series [1] was -10 kcal/mol. Moreover, the Tm in series [2] was 32.7 °C.
Taken in the same sequence, the figures for GAAAATGGAAACGTTTTC (((((.(....).))))) were -32.3 kcal/mol and 37.8 °C.
The corresponding values for GAAACACGAAAGTGCTTC (((.(((....))).))) are -22.5 kcal/mol and 43.8 °C.
Consider GAAACACGAAAGTGGTTC (((.(((....))).))), for which the folding enthalpy in series [1] was -44.3 kcal/mol. Besides, the Tm in series [2] came to 55 °C.
The corresponding values for GAAACAGCGAAAGCTTTC (((..(((....)))))) are -15.3 kcal/mol and 29.1 °C.
Taken in the same sequence, the figures for GAAACAGGAAACCGTTTC (((((.(....).))))) were -24.3 kcal/mol and 35.8 °C.
Taken in the same sequence, the figures for GAAACAGGAAACTGTTCC (.(((((....))))).) were -14.9 kcal/mol and 35.3 °C.
On to GAAACCCGAAAGGGATTC (((.(((....))).))), for which, in series [1], the folding enthalpy was -23.6 kcal/mol. For the same sequence, the Tm in series [2] amounted to 49.3 °C.
As for GAAACCGAAAGGTACTTC ((((((....)))..))), the folding enthalpy in series [1] was -17.8 kcal/mol. Also, in series [2], the Tm was determined as 34.6 °C.
Taken in the same sequence, the figures for GAAACCGAAAGGTATTTC ((((((....)))..))) were -12.4 kcal/mol and 26.6 °C.
Regarding GAAACCGAAAGGTCCTTC ((((((....)))..))), the folding enthalpy in series [1] was -14.6 kcal/mol. Also, the Tm in series [2] was determined as 30.7 °C.
Taken in the same sequence, the figures for GAAACGACGAAAGTCTTC (((..(((....)))))) were -9.41 kcal/mol and 29.5 °C.
Taken in the same sequence, the figures for GAAACGCCGAAAGGCTTC (((..(((....)))))) were -7.92 kcal/mol and 23.1 °C.
The corresponding values for GAAACGCGAAAGCGTTC (((.(((....)))))) are -8.94 kcal/mol and 50.6 °C.
In the case of GAAACGGGAAACCATTTC ((((.((....)).)))), the folding enthalpy in series [1] is -21.5 kcal/mol. Besides, the Tm in series [2] stood at 28.8 °C.
Turning to GAAACGGGAAACCGTTTC (((((((....))))))), in series [1], the folding enthalpy is -50.9 kcal/mol. The Tm in series [2] turned out to be 60.3 °C.
Take GAAAGACCGAAAGGTTTC (((..(((....)))))): the folding enthalpy in series [1] was -11.5 kcal/mol. Moreover, in series [2], the Tm turned out to be 28.8 °C.
Taken in the same sequence, the figures for GAAAGACGAAAGTCATTC (((.(((....))).))) were -21.1 kcal/mol and 38.2 °C.
Taken in the same sequence, the figures for GAAAGACGAAAGTCTTC (((.(((....)))))) were -12.6 kcal/mol and 44.3 °C.
The corresponding values for GAAAGCGAAAGCTAATTC ((((((....)))..))) are -8.31 kcal/mol and 28.8 °C.
Regarding GAAAGCGAAAGCTCTTTC ((((((....)))..))), in series [1], the folding enthalpy is -16.7 kcal/mol. Also, the Tm in series [2] was determined as 38.2 °C.
Taken in the same sequence, the figures for GAAAGCGAAAGCTTTTTC ((((((....)))..))) were -14.2 kcal/mol and 49 °C.
The corresponding values for GAAAGCGGAAACGCTCTC ((.((((....)))).)) are -12.3 kcal/mol and 35 °C.
Taken in the same sequence, the figures for GAAAGGCCGAAAGGCTTC (((..(((....)))))) were -8.26 kcal/mol and 28.5 °C.
On to GAAAGGCGAAAGCCGTTC (((.(((....))).))), for which the folding enthalpy in series [1] was -11.9 kcal/mol. Further, the Tm in series [2] is 46.7 °C.
The corresponding values for GAAAGGGAAACCTTTC ((((((....)))))) are -30 kcal/mol and 47 °C.
Take GAAAGGGGAAACCCTTTC (((((((....))))))): in series [1], the folding enthalpy is -47 kcal/mol. The Tm in series [2] was found to be 54.8 °C.
Take GAAAGTGAAAACTTTC ((((((....)))))): the folding enthalpy in series [1] was -27.2 kcal/mol. The Tm in series [2] turned out to be 47.7 °C.
The corresponding values for GAAAGTGGAAACACTTTC (((((((....))))))) are -36.1 kcal/mol and 56.8 °C.
Taken in the same sequence, the figures for GAAAGTGGAAACATTTTC ((((.((....)).)))) were -27.4 kcal/mol and 32.1 °C.
On to GAAATACGAAAGTAATTC (((.(((....))).))), for which the folding enthalpy in series [1] was -15 kcal/mol. The Tm in series [2] turned out to be 32.9 °C.
Turning to GAAATACGAAAGTATTC (((.(((....)))))), the folding enthalpy in series [1] is -12.8 kcal/mol. Moreover, the Tm in series [2] turned out to be 38.9 °C.
With GAAATAGAAATATTTC ((((((....)))))), the folding enthalpy in series [1] is -21.9 kcal/mol. For the same sequence, the Tm in series [2] is 32.7 °C.
